Source: ChEMBL document CHEMBL2016445, “Discovery of a novel class of potent and orally bioavailable sphingosine 1-phosphate receptor 1 antagonists” (J Med Chem, 2012)
One block for each molecule: values may come before it.

What was measured:
[1] = target: T1, Sphingosine 1-phosphate receptor 1 (Homo sapiens, UniProt P21453); experiment: Antagonist activity at S1P1 receptor expressed in HEK293 cells assessed as inhibition of S1P-induced cAMP response after 90 mins by spectrophotometry; type: functional, cell-based
[2] = Drug uptake in nu/nu homozygous mouse plasma at 100 mg/kg, po as a solution in 10% EtOH/40% PEG400/water + 1:1 HCl after 1 hr by HPLC/MS/MS analysis; type: ADME, organism-based; design: dose 100 mg/kg, route oral
In short: (§1)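 Female Nu/Nu mice (~8 wk, 20-22 g) given a single 100 mpk oral dose at 10 mL/kg. Vehicles: 10% EtOH/45% or 40% PEG400/water + 1 molar equiv HCl, 10% EtOH/40% PEG400/20% Captisol + HCl, or 10% NMP/90% corn oil. Heparinized blood collected 1 and 4 h post-dose; plasma analysed by HPLC/MS/MS.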

[3] = Drug uptake in nu/nu homozygous mouse plasma at 100 mg/kg, po as a solution in 10% EtOH/40% PEG400/water + 1:1 HCl after 4 hrs by HPLC/MS/MS analysis; type: ADME, organism-based; design: dose 100 mg/kg, route oral; in short: as §1
[4] = Drug uptake in nu/nu homozygous mouse plasma at 100 mg/kg, po as a suspension in 10% NMP/corn oil after 1 hr by HPLC/MS/MS analysis; type: ADME, organism-based; design: dose 100 mg/kg, route oral; in short: as §1
[5] = Drug uptake in nu/nu homozygous mouse plasma at 100 mg/kg, po as a suspension in 10% NMP/corn oil after 4 hrs by HPLC/MS/MS analysis; type: ADME, organism-based; design: dose 100 mg/kg, route oral; in short: as §1
[6] = Metabolic stability of the compound in mouse liver microsomes assessed as compound oxidation measuring disappearance of compound at 15 uM after 30 mins by LC/MS/MS analysis; type: ADME, Microsome; details: read-out: Drug degradation
In short: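 Incubated in duplicate for 30 min at 37 °C: 15 µM compound, 0.15% DMSO, 0.5 mg/mL mouse liver microsomes, 1 mM NADPH, 100 mM potassium phosphate pH 7.4. Stopped with acetonitrile containing 0.1% formic acid. Parent remaining measured by LC/MS/MS; disappearance calculated relative to no-NADPH controls.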

[7] = target: T1, Sphingosine 1-phosphate receptor 1; experiment: Antagonist activity at S1P1 receptor expressed in HEK293 cells assessed as inhibition of S1P-induced tango beta-arrestin recruitment preincubated for 30 mins prior S1P addition measured after 16 to 18 hrs by luciferase reporter gene assay; type: functional, cell-based
[8] = target: Sphingosine 1-phosphate receptor 2 (Homo sapiens, UniProt O95136); experiment: Antagonist activity at S1P2 receptor expressed in HEK293 cells assessed as inhibition of S1P-induced tango beta-arrestin recruitment preincubated for 30 mins prior S1P addition measured after 16 to 18 hrs by luciferase reporter gene assay; type: functional, cell-based
[9] = target: Sphingosine 1-phosphate receptor 3 (Homo sapiens, UniProt Q99500); experiment: Antagonist activity at S1P3 receptor expressed in HEK293 cells assessed as inhibition of S1P-induced tango beta-arrestin recruitment preincubated for 30 mins prior S1P addition measured after 16 to 18 hrs by luciferase reporter gene assay; type: functional, cell-based
[10] = Antitumor activity against human MDA-MB-231T cells xenografted in athymic nude mouse assessed as tumor growth inhibition at 300 mg/kg, po qd for 14 days post implantation measured for 14 days; type: functional; details: 336 h, read-out: TGI
In short: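 MDA-MB-231T cells grown in DMEM with 10% FBS. 1 x 10⁶ cells in ice-cold HBSS implanted into the mammary fat pad of female athymic nude (NCr) mice, 5-8 wk. Daily oral dosing at 10 mL/kg, solutions made fresh daily. Tumor weight measured twice weekly; TGI calculated against vehicle and staging-day weights; 2-tailed t-test, p<0.05.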

[11] = system: Mus musculus; experiment: Toxicity in athymic nude mouse xenografted with human MDA-MB-231T cells assessed as body weight loss at 300 mg/kg, po qd for 14 days post implantation measured for 14 days; type: organism-based; design: dose 300 mg/kg, route oral; details: in vivo, 336 h
In short: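 Female NCr athymic nude mice bearing mammary fat pad MDA-MB-231T tumors (1 x 10⁶ cells). Dosed orally once daily at 10 mL/kg from fresh solutions. Body weights recorded daily; clinical signs and survival monitored daily.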

[12] = Drug uptake in nu/nu homozygous mouse plasma at 100 mg/kg, po as a solution in 10% EtOH/45% PEG400/water + 1:1 HCl after 1 hr by HPLC/MS/MS analysis; type: ADME, organism-based; design: dose 100 mg/kg, route oral; in short: as §1
[13] = Drug uptake in nu/nu homozygous mouse plasma at 100 mg/kg, po as a solution in 10% EtOH/45% PEG400/water + 1:1 HCl after 4 hrs by HPLC/MS/MS analysis; type: ADME, organism-based; design: dose 100 mg/kg, route oral; in short: as §1

T1 sequence (P21453 whole entry): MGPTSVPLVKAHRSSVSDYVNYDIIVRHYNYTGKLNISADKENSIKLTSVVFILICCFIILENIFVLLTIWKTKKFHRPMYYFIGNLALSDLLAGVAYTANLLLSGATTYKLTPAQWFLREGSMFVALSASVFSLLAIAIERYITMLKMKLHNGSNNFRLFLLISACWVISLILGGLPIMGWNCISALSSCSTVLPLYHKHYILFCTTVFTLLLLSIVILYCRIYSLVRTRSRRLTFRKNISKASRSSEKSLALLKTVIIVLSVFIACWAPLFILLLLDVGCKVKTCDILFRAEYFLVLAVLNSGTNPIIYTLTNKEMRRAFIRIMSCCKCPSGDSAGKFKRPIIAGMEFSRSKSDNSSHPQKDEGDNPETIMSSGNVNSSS
Chain of Sphingosine 1-phosphate receptor 3 (Q99500 whole entry): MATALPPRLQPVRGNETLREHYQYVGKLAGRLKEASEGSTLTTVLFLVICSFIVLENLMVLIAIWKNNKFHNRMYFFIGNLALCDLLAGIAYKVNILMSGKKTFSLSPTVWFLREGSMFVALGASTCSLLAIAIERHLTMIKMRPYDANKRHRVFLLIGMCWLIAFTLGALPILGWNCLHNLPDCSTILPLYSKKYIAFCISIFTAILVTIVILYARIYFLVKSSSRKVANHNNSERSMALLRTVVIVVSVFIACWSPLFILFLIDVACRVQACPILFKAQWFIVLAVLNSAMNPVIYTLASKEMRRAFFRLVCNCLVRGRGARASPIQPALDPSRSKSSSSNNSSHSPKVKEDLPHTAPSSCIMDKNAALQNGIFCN
Chain of Sphingosine 1-phosphate receptor 2 (O95136 whole entry): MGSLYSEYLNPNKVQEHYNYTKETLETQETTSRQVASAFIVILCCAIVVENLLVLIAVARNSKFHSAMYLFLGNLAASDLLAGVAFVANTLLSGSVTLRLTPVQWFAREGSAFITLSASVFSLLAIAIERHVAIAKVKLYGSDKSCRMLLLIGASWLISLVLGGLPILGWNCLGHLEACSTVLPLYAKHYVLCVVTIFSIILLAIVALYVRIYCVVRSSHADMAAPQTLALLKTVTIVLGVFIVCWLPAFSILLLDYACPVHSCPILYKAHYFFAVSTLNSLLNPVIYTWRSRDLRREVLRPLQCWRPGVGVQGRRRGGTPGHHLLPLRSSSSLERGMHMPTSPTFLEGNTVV

IC50 [1]: > 10000 nM
Compound: CN(CC(=O)N[C@H](COCc1ccccc1)C(=O)Nc1ccc(Oc2ccccc2)cc1)C(=O)c1ccccc1

IC50 [1]: 548 nM
Compound: CN(CC(=O)N[C@@H](COCc1ccccc1)C(=O)Nc1ccc(Oc2ccccc2)cc1)C(=O)c1ccccc1

IC50 [1]: > 1000 nM
Compound: O=C(N[C@@H](COCc1ccccc1)C(=O)Nc1ccc(Oc2ccccc2)cc1)c1cnc[nH]1

IC50 [1]: 33 nM
concentration at 1 h [2]: 5 µM
concentration at 4 h [3]: 3 µM
concentration at 1 h [4]: 4.4 µM
concentration at 4 h [5]: 0.3 µM
metabolised at 0.5 h, 15 µM [6]: 28%
Compound: O=C(Cc1cnc[nH]1)N[C@@H](COCc1ccccc1)C(=O)Nc1ccc(Oc2ccccc2)cc1

IC50 [1]: 228 nM
Compound: Cn1cnc(CC(=O)N[C@@H](COCc2ccccc2)C(=O)Nc2ccc(Oc3ccccc3)cc2)c1

IC50 [1]: > 10000 nM
Compound: O=C(Cc1cc(Cl)ccc1Cl)N[C@@H](COCc1ccccc1)C(=O)Nc1ccc(Oc2ccccc2)cc1

IC50 [1]: 500 nM
Compound: O=C(Cc1ccccc1F)N[C@@H](COCc1ccccc1)C(=O)Nc1ccc(Oc2ccccc2)cc1

The remaining lines, values behind:

Compound: O=C(Cc1cnc[nH]1)N[C@@H](COCc1ccccc1)C(=O)Nc1ccc(Oc2cccc(Cl)c2)cc1
IC50 [1]: 96 nM

Compound: O=C(Cc1cnc[nH]1)N[C@@H](COCc1ccccc1)C(=O)Nc1ccc(Oc2ccccc2)c(Cl)c1
IC50 [1]: 211 nM

Compound: O=C(Cc1cnc[nH]1)N[C@@H](COCc1ccccc1)C(=O)Nc1ccc(Oc2ccc(Cl)cc2)cc1
IC50 [1]: 32 nM
IC50 [7]: 221 nM
IC50 [8]: > 10000 nM
IC50 [9]: > 10000 nM
metabolised at 0.5 h, 15 µM [6]: 9%
inhibition in vivo at 300 mg/kg [10]: 45%
Activity [11]: Non-toxic
concentration at 1 h [12]: 11 µM
concentration at 4 h [13]: 11 µM

Compound: O=C(Cc1cnc[nH]1)N[C@@H](COCc1ccccc1)C(=O)Nc1ccc(Oc2ccccc2Cl)cc1
IC50 [1]: > 10000 nM

Compound: O=C(Cc1c[nH]cn1)N[C@@H](COCc1ccccc1)C(=O)Nc1ccc(Oc2ccc(F)cc2)cc1
IC50 [1]: 13 nM
IC50 [7]: 284 nM
IC50 [8]: > 10000 nM
IC50 [9]: > 10000 nM
concentration at 1 h [2]: 8 µM
concentration at 4 h [3]: 3 µM
metabolised at 0.5 h, 15 µM [6]: 9%
inhibition in vivo at 300 mg/kg [10]: 54%
Activity [11]: Non-toxic

Compound: O=C(Cc1cnc[nH]1)N[C@@H](COCc1ccccc1)C(=O)Nc1ccc(OC2CCCCC2)cc1
IC50 [1]: 702 nM

Compound: O=C(Cc1c[nH]cn1)N[C@@H](COCc1ccccc1)C(=O)Nc1ccc(OCc2ccccc2)cc1
IC50 [1]: 152 nM

Compound: O=C(Cc1cnc[nH]1)N[C@@H](COCc1ccccc1)C(=O)Nc1ccc2oc3ccccc3c2c1
IC50 [1]: > 10000 nM

Compound: O=C(Cc1cnc[nH]1)N[C@@H](COCc1ccccc1)C(=O)Nc1ccc(Cc2ccccc2)cc1
IC50 [1]: > 10000 nM

Compound: O=C(Cc1cnc[nH]1)N[C@@H](COCc1ccccc1)C(=O)Nc1ccc(Nc2ccccc2)cc1
IC50 [1]: 743 nM
